This note sets out measurements from ChEMBL document CHEMBL3739411, “Cytotoxic Illudane Sesquiterpenes from the Fungus Granulobasidium vellereum (Ellis and Cragin) Jülich” (J Nat Prod, 2015).

Series [1] is described as follows: Cytotoxicity against human HuH7 cells assessed as viable cells after 6 days by XTT assay. In kind it is functional. The note with it: Huh-7, 144 h. Summed up:
(§1)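 Cells seeded at 2 × 10⁴ cells/well in 96-well plates; test substances added next day in duplicate. CC50 is the concentration giving 50% viability relative to untreated control cells. Positive control included.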

For a further series, the system named is MT4. The series can be described thus: Cytotoxicity against human MT4 cells assessed as viable cells after 6 days by XTT assay. In kind it is functional. The note with it: MT4, 144 h. Summed up: as §1
For orientation: Tetrazolium dyes change colour on reduction, which living cells bring about.

A short description of series [2]: Chemical reactivity of the compound in aqueous HCl assessed as reaction rate. Format: physicochemical. The note with it: buffer. The method in brief:
(§2)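 Compound dissolved in 2 M HCl at room temperature; reaction followed spectrophotometrically at 318 nm and by LC-HRESIMS. First-order rate constant k (min⁻¹) and t1/2 (min) derived from the decay.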

Series [3] is described as follows: Half life of the compound in aqueous HCl. Format: physicochemical. The method in brief: as §2
Series [4] can be described thus: Half life of the compound in phosphate buffer at pH 5.4 in presence of cysteine. The note with it: phosphate buffer with cysteine. Format: ADME.
Series [5] can be described thus: Drug level in phosphate buffer treated with (3S,7R)-Illudin M at pH 5.4 in presence of cysteine. In kind it is physicochemical. The method in brief:
(§3)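 Compound was incubated with L-cysteine in 50 mM buffer at pH 5.4 at room temperature. The reaction was followed for 3 h by UV absorbance at 318 nm and by LC-HRESIMS (C18, 10−90% aqueous MeCN gradient). Reaction half-life was taken from the time course.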

Series [6] can be described thus: Drug level in phosphate buffer treated with (3S,7S)-Illudin M at pH 5.4 in presence of cysteine. Format: physicochemical. The method in brief:
as §3

The structures appear in SMILES notation.

On to `COc1nc(N)nc2c1ncn2[C@@H]1O[C@H](COP(=O)(N[C@H](C)C(=O)OCC(C)(C)C)Oc2ccc3ccccc3c2)[C@@H](O)[C@@]1(C)O` (stereo partly drawn), for which the CC50 (in series [1]; in the series on MT4) was 3000 nM throughout.
For the compound `CC1=C2C(=CC(C)(C)[C@@H]2O)C(=O)[C@@](C)(O)C12CC2`, the figures for the 50% cytotoxic concentration (CC50) (in series [1]; in the series with MT4) were 380 nM and 14 nM, respectively. Moreover, the K in series [2] amounted to 12 ×10⁻³ /min. In addition, the half-life (commonly the time in which the quantity being followed falls by half) in series [3] amounted to 38 min; in series [4], 5.6 min.
For `CC1=C2C(=C[C@@](C)(CO)[C@@H]2O)C(=O)[C@@](C)(O)C12CC2`, the 50% cytotoxic concentration (CC50) – broadly, the concentration that lowers cell viability or growth by half – in series [1] was found to be 98 nM; in the series on MT4 it was 23 nM.
For the compound `Cc1c(O)c2c(c(C)c1CCO)[C@H](O)C(C)(C)[C@H]2SC[C@H](N)C(=O)O`, in series [5], the Drug metabolism entry is on record as “metabolite_detected”.
For `CC1=CC2=C[C@@](C)(CO)C[C@@H]2[C@@](C)(O)C12CC2`, the CC50 (in series [1]; in the series with MT4) was more than 400000 nM throughout.
As for `CC1=C2C(=CC(C)(C)[C@H]2O)C(=O)[C@@](C)(O)C12CC2`, the figures for the CC50 (in series [1]; in the series on MT4) were 1300 nM and 120 nM, respectively. In series [2], the K was 4.1 ×10⁻³ /min. Besides, the half-life in series [3] was found to be 170 min; in series [4], 27 min.
In the case of `Cc1c(O)c2c(c(C)c1CCO)[C@H](O)C(C)(C)[C@@H]2SC[C@H](N)C(=O)O`, the Drug metabolism result in series [5] is on record as “metabolite_detected”.
Take `Cc1c(O)c2c(c(C)c1CCO)[C@@H](O)C(C)(C)[C@H]2SC[C@H](N)C(=O)O`: the Drug metabolism result in series [6] is “metabolite_detected”.
For `CC1(C)C=C2C=C(CO)C3(CC3)[C@](C)(O)[C@H]2C1`, the CC50 in series [1] is 240000 nM; in the series on MT4, 110000 nM.
Turning to `CC1=C2C(=CC(C)(C)[C@@H]2O)C(=O)[C@](C)(O)C12CC2` [ILLUDIN M], in series [2], the K was found to be 4.7 ×10⁻³ /min. The compound also gave a half-life in series [3] of 147 min.
